# Reference: PubChem BioAssay AID651572 (The Scripps Research Institute Molecular Screening Center, 2012)
# “And” between values parts separate entries of the source, which are not always exact repeats. Equal values may be shown once. The whole screen tested about 360,000 compounds, of which about 950 (0.26%) were called active.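 The calls were made as follows: active = inhibition above a per-plate limit, mean inhibition of low control wells plus 3 SD (cut at about 25% in these data); inactive = the rest.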 The full list was thinned out, with actives kept by preference. A structure can be active in one record and inactive in another.
# Target: ADP-ribosylation factor GTPase-activating protein 1 (Rattus norvegicus) (UniProt Q62848)
# Experiment: blockers of ARFGAP1-stimulated ARF1 GTP hydrolysis – biochemical, fluorescence polarization, GDP tracer, primary screen (AID 651572);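 also: 0% = DMSO wells with enzyme and 100% = wells lacking Arfgap1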
# Details: GDP FP detection, at 16.5 µM, stronger effect = higher value
# How it was run: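 System: truncated rat Arfgap1 GAP domain / Medium: HEPES-based buffer, pH 7.5 / Also added: N-terminally truncated human ARF1-GTP substrate / Incubation: enzyme reaction 120 min at 25 °C after 20 min preincubation / Measured by: FP of antibody-bound GDP Alexa 633 tracer, ex 620/em 688 nm / Replicates: singlicate, each compound tested once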
# Sequence of ADP-ribosylation factor GTPase-activating protein 1 (Rattus norvegicus) (Q62848 1-136 limits assumed): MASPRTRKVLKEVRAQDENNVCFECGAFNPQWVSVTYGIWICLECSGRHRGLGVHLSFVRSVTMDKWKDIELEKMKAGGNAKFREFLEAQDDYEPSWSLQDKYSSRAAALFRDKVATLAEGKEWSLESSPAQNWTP
row,Structure (SMILES),inhibition
1,CN1C(=O)C(Br)(Br)CC1c1cccnc1 (centres undefined),15.5% (inactive)
2,COc1ccccc1-c1ccc([C@@H]2C[C@H]3[C@H](CON3C)CN2S(=O)(=O)c2cc(Cl)cc(Cl)c2)cc1,5.63% (inactive)
3,Cc1ccc2nc(-c3ccc(CN4CCC(n5cc(-c6ccccc6)[nH]c5=O)CC4)cc3)c(-c3ccccc3)nc2c1,8.03% (inactive)
4,CC(C)[C@@H](C)/C=C/[C@@H](C)[C@H]1CC[C@@H]2[C@]1(C)CCC1[C@]23C=C[C@]2(C[C@@H](O)CC[C@]12C)N(c1ccc([N+](=O)[O-])cn1)O3 (some centres undefined),2.09% (inactive)
5,O=C(CCc1ccccc1)Nc1ncc([N+](=O)[O-])s1,29% (active)
6,CN1CCCCC(NC(=O)C(C)(C)C)C1=O (centres undefined),-2.4% (inactive)
7,CCc1cccc(NC(=O)C2CCCN(S(=O)(=O)c3ccc4[nH]c(=O)ccc4c3)C2)c1 (centres undefined),-1.05% (inactive)
8,O=C(NCc1ccccc1)[C@H]1CCCN1C(=O)[C@H]1CCCN1C(=O)N1CCOCC1,-1.77% (inactive)
9,C#C[C@]1(O)CC[C@H]2[C@@H]3CCC4=CC(=O)CC[C@@H]4[C@H]3CC[C@@]21CC,-2.58% (inactive) and 25.1% (active)
10,COc1ccc(C(N)c2csc(NC(=O)Nc3cccc(C(F)(F)F)c3)n2)cc1 (centres undefined),26.1% (active)
11,O=C(NCc1ccccc1)[C@H]1CCCN1C(=O)[C@H]1CCCN1C(=O)c1cc(F)cc(F)c1,-2.81% (inactive)
12,CCC(=O)Nc1ccc2c(c1)nc(CCN1CCN(c3ccccn3)CC1)n2C,-11.6% (inactive)
13,COC(=O)C1=C(C)N(Cc2cccc(C(F)(F)F)c2)C(=NCc2ccccc2)NC1c1ccc(Cl)cc1 (centres undefined),-7.39% (inactive)
14,NC(c1csc(NC(=O)Nc2cccc(C(F)(F)F)c2)n1)C1CCCCC1 (centres undefined),10.7% (inactive)
15,COCCNC(=S)N(C)[C@H]1C[C@H]2c3[nH]c4ccccc4c3CCN2C[C@H]1[C@H](C)O,8.23% (inactive)
16,COc1ccc(CNC(=O)C2CCN(C(=O)c3ccccc3)CC2)cc1,-4.15% (inactive)
17,COc1cccc(CNc2nc(NCc3cccs3)nc3ccsc23)c1,2.65% (inactive)
18,Cc1ccc(NC(=O)c2ccc(Oc3ncccn3)cc2)cc1,25.6% (active)
19,O=C(CN1CCN(c2ccc(Cl)cc2)CC1)NCc1cccs1,-5.05% (inactive)
20,COCCNc1cc(-c2ccccc2)nc2cc(-c3cccc(F)c3)nn12,26.4% (active)
21,CCSc1ccccc1C(=O)NCc1ccc(OC)cc1,-5.39% (inactive)
22,Cc1ccc2nc(SCC(=O)N3CC(C)OC(C)C3)nc(=O)n2c1 (centres undefined),83.6% (active)
23,OC(c1ccccc1)(c1ccccc1)C1CCN(CCCOc2ccc(-c3ccsc3)cc2)CC1,15.6% (inactive)
24,COC(=O)CSc1ncnc2c1cnn2-c1ccc(C)cc1C,8% (inactive)
25,COC(=O)c1c(-c2ccc(OC)cc2)c2c(c3c4ccccc4n(S(=O)(=O)c4ccc(C)cc4)c13)C(=O)N(C)C2,2.2% (inactive)

row,Structure (SMILES),inhibition
1,O=C(O)CCn1cc(/C=C/C(=O)c2ccc(Cl)cc2)c(-c2cccc(Br)c2)n1,26.5% (active)
2,CC(C)(C)NC(=O)CSc1nnc(NC(=O)CCc2ccccc2)s1,0.73% (inactive)
3,C[C@H](CO)N1C[C@H](C)[C@@H](CN(C)C(=O)Nc2ccccc2F)OCc2cn(nn2)CCCC1=O,5.05% (inactive)
4,COC(=O)c1cc2c(c3c4cc(F)ccc4n(S(=O)(=O)c4ccccc4)c13)C(=O)N(Cc1ccccc1OC)C2,-6.31% (inactive)
5,Cc1cc(C)cc(NC(=O)C2CCCN(S(=O)(=O)c3ccc4[nH]c(=O)ccc4c3)C2)c1 (centres undefined),27.2% (active)
6,CCCCCCCCN1C(=O)[C@@H](CC(=O)NCc2ccc(C)o2)C[C@@]2(C(=O)OC)C1=C[C@H](C(C)(C)C)O[C@@H]2C,13.1% (inactive)
7,COC(=O)C1=C(C)N(Cc2ccc(C(F)(F)F)cc2)C(=NCc2ccc(C(F)(F)F)cc2)NC1c1cccc(Cl)c1 (centres undefined),9.23% (inactive)
8,COC(=O)C1=C(C)N(Cc2ccccc2C(F)(F)F)C(=NCC2CC2)NC1c1cccc(Cl)c1 (centres undefined),-11.5% (inactive)
9,CN(CC(=O)Nc1cccc(F)c1)C(=O)CC1CCCC1,-2.56% (inactive)
10,COCCCNc1ccn2nc(-c3ccc(CC(C)C)cc3)cc2n1,12.8% (inactive)
11,COc1ccc(/C=C/C(=O)OCC(=O)NC2CCCCCC2)cc1OC,-8.52% (inactive)
12,CCOC(=O)C1=C(C(=O)OCC)C2N(Cc3ccc(C#N)cc3)c3ccccc3[C@@]23C[C@@H](C(=O)OC)N(S(=O)(=O)c2ccc(F)cc2)C3=N1 (some centres undefined),6.03% (inactive)
13,Cc1cc(S(=O)(=O)N2CCOCC2)ccc1OCC(=O)Nc1cccc(C(F)(F)F)c1,2.22% (inactive)
14,Cn1c(=O)[nH]c(=O)c2c1nc(N1CCN(C(c3ccccc3)c3ccccc3)CC1)n2CCO,-3.12% (inactive)
15,COc1ccc(Cl)cc1NC(=O)CN1CCN(C(=O)N2CCOCC2)CC1,15% (inactive)
16,COC(=O)CCc1sc(Nc2ccc(Br)cc2)nc1-c1ccc(OC)cc1,7.69% (inactive)
17,CCCN(CC(=O)Nc1ccccc1C)C(=O)c1ccc2[nH]c3c(c2c1)CC(C)CC3 (centres undefined),11.3% (inactive)
18,CCOc1ccccc1C(=O)N1CCC[C@@H]1C(=O)N1CCC[C@H]1C(=O)NCc1ccccc1,2.51% (inactive)
19,CCOC(=O)c1ccc(NC(=O)c2c(NCc3ccccc3)[nH]c(=O)[nH]c2=O)cc1,-10.9% (inactive)
20,CCO[C@H]1OC(C(=O)N2CCCCCCC2)=C[C@@H](c2ccc(C(F)(F)F)cc2)[C@@H]1CCCO,5.85% (inactive)
21,Cc1[nH]c2ccccc2c1CC(=O)Nc1ccc(Nc2cccnc2)c(-c2cccc(Cl)c2)c1,16.8% (inactive)
22,CCCc1nc2oc3c(OCC)ncnc3c2c2c1COC(C)(C)C2,16.9% (inactive)
23,CCN1C(=O)N[C@@H]2C[C@H](C(=O)N3CCCC3)[C@H](C)[C@H](c3ccccc3)C[C@@H]21,-0.64% (inactive)
24,Brc1ccc(COCCc2cn(Cc3ccccc3)c3ccccc23)cc1,10.9% (inactive)
